Measurements published in ChEMBL document CHEMBL5584326, “Second-generation piperazine derivatives as promising radiation countermeasures” (RSC Med Chem, 2024).

Key:
[1] = system: Jurkat; experiment: Cytotoxicity against human Jurkat cells assessed as reduction in cell viability at 100 uM measured after 48 hrs by WST-1 assay; format: toxicity, cell-based
How it was run: (§1)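 Cells kept at 37 °C in humidified 5% CO2, adherent lines under 10 passages, suspension lines under 20, exponential phase. Seeded at 1–50 × 10^3 cells per well, settled overnight, then a single 48 h exposure at 100 μM final. WST-1 read at 440 nm. Proliferation given as % of 0.1% DMSO mock control, mean of three independent experiments.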

[2] = system: MOLT-4; experiment: Cytotoxicity against human MOLT-4 cells assessed as reduction in cell viability at 100 uM measured after 48 hrs by WST-1 assay; format: toxicity, cell-based; details: molt-4, 48 h; how it was run: as §1
[3] = system: A549; experiment: Cytotoxicity against human A549 cells assessed as reduction in cell viability at 100 uM measured after 48 hrs by WST-1 assay; format: toxicity, cell-based; details: a549, 48 h; how it was run: as §1
[4] = system: HT-29; experiment: Cytotoxicity against human HT-29 cells assessed as reduction in cell viability at 100 uM measured after 48 hrs by WST-1 assay; format: toxicity, cell-based; details: ht-29, 48 h; how it was run: as §1
[5] = system: PANC-1; experiment: Cytotoxicity against human PANC-1 cells assessed as reduction in cell viability at 100 uM measured after 48 hrs by WST-1 assay; format: toxicity, cell-based; details: panc-1, 48 h; how it was run: as §1
[6] = system: MCF7; experiment: Cytotoxicity against human MCF7 cells assessed as reduction in cell viability at 100 uM measured after 48 hrs by WST-1 assay; format: toxicity, cell-based; details: mcf7, 48 h; how it was run: as §1
[7] = system: SAOS-2; experiment: Cytotoxicity against human SAOS-2 cells assessed as reduction in cell viability at 100 uM measured after 48 hrs by WST-1 assay; format: toxicity, cell-based; details: saos-2, 48 h; how it was run: as §1
[8] = system: MRC5; experiment: Cytotoxicity against human MRC5 cells assessed as reduction in cell viability at 100 uM measured after 48 hrs by WST-1 assay; format: toxicity, cell-based; details: mrc5, 48 h; how it was run: as §1
[9] = Cytotoxicity against human PBMC assessed as optimal non-toxic concentration required to show >=90 to 100% cell viability measured after 48 hrs by MTS assay; format: toxicity, cell-based; details: read-out: Activity
How it was run: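 PBMCs from a healthy donor were isolated on Histopaque-1077 and cultured in RPMI 1640 with 20% inactivated FBS. About 5×10^4 cells per well were exposed 48 h at 37 °C, 5% CO2 to 10–1000 μM. MTS was added 4 h before reading at 490 nm, blank subtracted, untreated control set to 100%. Concentration taken as viability ≥90% and not below control (P 0.05), mean of ≥3 measurements.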

[10] = system: Blood; experiment: Radioprotective activity against 3 Gy gamma radiation-induced DNA damage in human whole blood assessed as reduction in number of dicentric chromosomes per cell by measuring radioprotection factor at 1000 uM preincubated for 1 hr followed by 3 Gy gamma irradiation and measured after 48 hrs by giemsa staining based microscopic analysis relative to control; format: functional; details: time 49 hrs
How it was run: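 Heparinized whole blood from healthy male donors, 60 min compound pre-exposure, then single 3 Gy 60Co gamma dose at 0.6 Gy/min. After 30 min at 37 °C, cultured in RPMI 1640 with 20% FBS and 2% PHA. Colcemid 0.25 μg/ml added at 48 h, harvest at 50 h, KCl hypotonic, methanol:acetic acid fixation, 5% Giemsa. Automated metaphase scoring. RF = […].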

[11] = Cytotoxicity against human PBMC assessed as reduction in cell viability at 20 uM measured after 48 hrs by MTS assay; format: toxicity, cell-based
How it was run: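 PBMCs isolated from whole blood of a healthy donor by Histopaque-1077 density centrifugation, cultured in RPMI 1640 GlutaMAX with 20% inactivated FBS and penicillin/streptomycin. About 5×10^4 cells/well exposed to 10–1000 μM for 48 h at 37 °C, 5% CO2. MTS added 4 h before reading absorbance at 490 nm, cell-free medium blank subtracted. Untreated control set as 100%; mean of ≥3 independent measurements.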

Question: Which Activity [1] does the source give for `COc1cc([N+](=O)[O-])ccc1OCC(O)CN1CCN(CCO)CC1` (stereo not drawn) here?
Answer: The Activity was “Non-Toxic”.

Question: What about the Activity [2] of the same molecule?
Answer: Its Activity is “Non-Toxic”.

Question: What about the Activity [3] of the same molecule?
Answer: The Activity was “Non-Toxic”.

Question: And the Activity [4]?
Answer: The Activity was “Non-Toxic”.

Question: And the Activity [5]?
Answer: Its Activity is “Non-Toxic”.

Question: What about the Activity [6] of the same molecule?
Answer: The Activity was “Non-Toxic”.

Question: And the Activity [7]?
Answer: Its Activity is “Non-Toxic”.

Question: And the Activity [8]?
Answer: Its Activity is “Non-Toxic”.

Question: And the MNTC at 48 h [9]?
Answer: The MNTC at 48 h was 500 µM.

Question: For `OCCN1CCN(CC(O)COc2ccc(Oc3ccc(F)cc3)cc2)CC1` (stereo not drawn), which Activity [1] is on record?
Answer: Its Activity is “Toxic”.

Question: What about the Activity [2] of the same molecule?
Answer: The Activity was “Toxic”.

Question: What about the Activity [3] of the same molecule?
Answer: Its Activity is “Toxic”.

Question: And the Activity [4]?
Answer: Its Activity is “Toxic”.

Question: And the Activity [5]?
Answer: Its Activity is “Toxic”.

Question: And the Activity [6]?
Answer: Its Activity is “Toxic”.

Question: What about the Activity [7] of the same molecule?
Answer: Its Activity is “Toxic”.

Question: And the Activity [8]?
Answer: The Activity was “Toxic”.

Question: With `COc1ccc(OCC(O)CN2CCN(CCO)CC2)c([N+](=O)[O-])c1` (stereo not drawn) as the molecule, how does the Activity [1] read?
Answer: The Activity was “Non-Toxic”.

Question: And the Activity [2]?
Answer: The Activity was “Non-Toxic”.

Question: And the Activity [3]?
Answer: Its Activity is “Non-Toxic”.

Question: And the Activity [4]?
Answer: The Activity was “Non-Toxic”.

Question: What about the Activity [5] of the same molecule?
Answer: Its Activity is “Non-Toxic”.

Question: What about the Activity [6] of the same molecule?
Answer: The Activity was “Non-Toxic”.

Question: And the Activity [7]?
Answer: Its Activity is “Non-Toxic”.

Question: What about the Activity [8] of the same molecule?
Answer: Its Activity is “Non-Toxic”.

Question: What about the MNTC at 48 h [9] of the same molecule?
Answer: Its MNTC at 48 h is 500 µM.

Question: With `O=[N+]([O-])c1cc(OCC(O)CN2CCN(CCO)CC2)ccc1Cl` (stereo not drawn) as the molecule, how does the Activity [1] read?
Answer: Its Activity is “Non-Toxic”.

Question: What about the Activity [2] of the same molecule?
Answer: The Activity was “Non-Toxic”.

Question: And the Activity [3]?
Answer: The Activity was “Non-Toxic”.

Question: And the Activity [4]?
Answer: Its Activity is “Non-Toxic”.

Question: And the Activity [5]?
Answer: The Activity was “Non-Toxic”.

Question: And the Activity [6]?
Answer: Its Activity is “Non-Toxic”.

Question: What about the Activity [7] of the same molecule?
Answer: Its Activity is “Non-Toxic”.

Question: What about the Activity [8] of the same molecule?
Answer: The Activity was “Non-Toxic”.

Question: What about the MNTC at 48 h [9] of the same molecule?
Answer: Its MNTC at 48 h is 200 µM.

Question: What does the source list for `OCCN1CCN(CC(O)COc2cccc(Cl)c2)CC1` (stereo not drawn)?
Answer: Activity [1]: Non-Toxic; Activity [2]: Non-Toxic; Activity [3]: Non-Toxic; Activity [4]: Non-Toxic; Activity [5]: Non-Toxic; Activity [6]: Non-Toxic; Activity [7]: Non-Toxic; Activity [8]: Non-Toxic; MNTC at 48 h [9]: 500 µM

Question: Which Activity [1] does the source give for `OCCN1CCN(CC(O)COc2ccc(F)cc2)CC1` (stereo not drawn) here?
Answer: The Activity was “Non-Toxic”.

Question: What about the Activity [2] of the same molecule?
Answer: The Activity was “Non-Toxic”.

Question: What about the Activity [3] of the same molecule?
Answer: The Activity was “Non-Toxic”.

Question: And the Activity [4]?
Answer: The Activity was “Non-Toxic”.

Question: And the Activity [5]?
Answer: The Activity was “Non-Toxic”.

Question: And the Activity [6]?
Answer: The Activity was “Non-Toxic”.

Question: And the Activity [7]?
Answer: Its Activity is “Non-Toxic”.

Question: What about the Activity [8] of the same molecule?
Answer: The Activity was “Non-Toxic”.

Question: And the MNTC at 48 h [9]?
Answer: Its MNTC at 48 h is 1000 µM.

Question: And the PI [10]?
Answer: The PI was 1.53.

Question: For `O=[N+]([O-])c1ccc(OCC(O)CN2CCN(CCO)CC2)c(F)c1` (stereo not drawn), which Activity [1] is on record?
Answer: The Activity was “Non-Toxic”.

Question: What about the Activity [2] of the same molecule?
Answer: Its Activity is “Non-Toxic”.

Question: What about the Activity [3] of the same molecule?
Answer: The Activity was “Non-Toxic”.

Question: And the Activity [4]?
Answer: The Activity was “Non-Toxic”.

Question: What about the Activity [5] of the same molecule?
Answer: Its Activity is “Non-Toxic”.

Question: What about the Activity [6] of the same molecule?
Answer: Its Activity is “Non-Toxic”.

Question: What about the Activity [7] of the same molecule?
Answer: Its Activity is “Non-Toxic”.

Question: What about the Activity [8] of the same molecule?
Answer: The Activity was “Non-Toxic”.

Question: What about the MNTC at 48 h [9] of the same molecule?
Answer: The MNTC at 48 h was 500 µM.

Question: Which Activity [1] does the source give for `OCCN1CCN(CC(O)COc2cc(Cl)c(Cl)cc2Cl)CC1` (stereo not drawn) here?
Answer: The Activity was “Toxic”.

Question: And the Activity [2]?
Answer: The Activity was “Toxic”.

Question: What about the Activity [3] of the same molecule?
Answer: The Activity was “Toxic”.

Question: What about the Activity [4] of the same molecule?
Answer: The Activity was “Toxic”.

Question: What about the Activity [5] of the same molecule?
Answer: The Activity was “Toxic”.

Question: And the Activity [6]?
Answer: The Activity was “Toxic”.

Question: And the Activity [7]?
Answer: The Activity was “Toxic”.

Question: What about the Activity [8] of the same molecule?
Answer: The Activity was “Toxic”.

Question: Which results are given for `NCCCNCCSP(=O)(O)O` [AMIFOSTINE]?
Answer: Activity [11]: Toxic; MNTC at 48 h [9]: 10 µM
